According to ChEMBL document CHEMBL1926550, “Synthesis and antibacterial activity of naphthyridone derivatives containing mono/difluoro-methyloxime pyrrolidine scaffolds” (2012):
In brackets after ≈: the same amount, converted by molar mass.

Columns and labels:
Format in all cases: functional
[1] = system: Escherichia coli; experiment: Antibacterial activity against Escherichia coli 10-2 after 18 hrs by two fold serial dilution method; conditions: 10-2, 18 h
In short: (§1)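 Agar two-fold serial dilution in melted Mueller-Hinton agar, final concentrations 128 down to 0.008 μg/mL. Plates inoculated with 10⁴ cfu and incubated at 35 °C for 18 h. MIC taken as the lowest concentration giving no visible growth on the plate.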

[2] = system: Escherichia coli; experiment: Antibacterial activity against Escherichia coli 10-3 after 18 hrs by two fold serial dilution method; conditions: 10-3, 18 h; in short: as §1
[3] = system: Klebsiella pneumoniae; experiment: Antibacterial activity against Klebsiella pneumoniae 09-2 after 18 hrs by two fold serial dilution method; conditions: 09-2, 18 h; in short: as §1
[4] = system: Klebsiella pneumoniae; experiment: Antibacterial activity against Klebsiella pneumoniae 10-1 after 18 hrs by two fold serial dilution method; conditions: 10-1, 18 h; in short: as §1
[5] = system: Klebsiella pneumoniae; experiment: Antibacterial activity against Klebsiella pneumoniae 10-3 after 18 hrs by two fold serial dilution method; conditions: 10-3, 18 h; in short: as §1
[6] = system: Pseudomonas aeruginosa; experiment: Antibacterial activity against Pseudomonas aeruginosa ATCC 27853 after 18 hrs by two fold serial dilution method; conditions: ATCC 27853, 18 h; in short: as §1
[7] = system: Pseudomonas aeruginosa; experiment: Antibacterial activity against Pseudomonas aeruginosa 10-1 after 18 hrs by two fold serial dilution method; conditions: 10-1, 18 h; in short: as §1
[8] = system: Pseudomonas aeruginosa; experiment: Antibacterial activity against Pseudomonas aeruginosa 10-2 after 18 hrs by two fold serial dilution method; conditions: 10-2, 18 h; in short: as §1
[9] = system: Pseudomonas aeruginosa; experiment: Antibacterial activity against Pseudomonas aeruginosa 10-3 after 18 hrs by two fold serial dilution method; conditions: 10-3, 18 h; in short: as §1
[10] = system: Enterococcus faecium; experiment: Antibacterial activity against Enterococcus faecium 09-1 after 18 hrs by two fold serial dilution method; conditions: 09-1, 18 h; in short: as §1
[11] = system: Staphylococcus aureus; experiment: Antibacterial activity against Staphylococcus aureus ATCC 25923 after 18 hrs by two fold serial dilution method; conditions: ATCC 25923, 18 h; in short: as §1
[12] = system: Staphylococcus aureus; experiment: Antibacterial activity against methicillin-resistant Staphylococcus aureus 10-1 after 18 hrs by two fold serial dilution method; conditions: 10-1, 18 h
In short: (§2)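 Agar two-fold serial dilution in melted Mueller-Hinton agar, 128 to 0.008 μg/mL. Plates inoculated with 10⁴ cfu, incubated 35 °C for 18 h. MIC taken as lowest concentration giving no visible growth on the plate.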

[13] = system: Staphylococcus aureus; experiment: Antibacterial activity against methicillin-resistant Staphylococcus aureus 10-2 after 18 hrs by two fold serial dilution method; conditions: 10-2, 18 h; in short: as §2
[14] = system: Staphylococcus aureus; experiment: Antibacterial activity against methicillin-resistant Staphylococcus aureus 10-3 after 18 hrs by two fold serial dilution method; conditions: 10-3, 18 h; in short: as §2
[15] = system: Staphylococcus aureus; experiment: Antibacterial activity against methicillin-resistant Staphylococcus aureus 10-4 after 18 hrs by two fold serial dilution method; conditions: 10-4, 18 h; in short: as §2
[16] = system: Staphylococcus aureus; experiment: Antibacterial activity against methicillin-sensitive Staphylococcus aureus 10-1 after 18 hrs by two fold serial dilution method; conditions: 10-1, 18 h; in short: as §1
[17] = system: Staphylococcus aureus; experiment: Antibacterial activity against methicillin-sensitive Staphylococcus aureus 10-2 after 18 hrs by two fold serial dilution method; conditions: 10-2, 18 h; in short: as §1
[18] = system: Staphylococcus aureus; experiment: Antibacterial activity against methicillin-sensitive Staphylococcus aureus 10-3 after 18 hrs by two fold serial dilution method; conditions: 10-3, 18 h; in short: as §1
[19] = system: Staphylococcus aureus; experiment: Antibacterial activity against methicillin-sensitive Staphylococcus aureus 10-4 after 18 hrs by two fold serial dilution method; conditions: 10-4, 18 h; in short: as §1
[20] = system: Staphylococcus aureus; experiment: Antibacterial activity against methicillin-sensitive Staphylococcus aureus 10-5 after 18 hrs by two fold serial dilution method; conditions: 10-5, 18 h; in short: as §1
[21] = system: Staphylococcus aureus; experiment: Antibacterial activity against methicillin-sensitive Staphylococcus aureus 10-6 after 18 hrs by two fold serial dilution method; conditions: 10-6, 18 h; in short: as §1
[22] = system: Staphylococcus epidermidis; experiment: Antibacterial activity against methicillin-resistant Staphylococcus epidermidis 10-1 after 18 hrs by two fold serial dilution method; conditions: 10-1, 18 h; in short: as §2
[23] = system: Staphylococcus epidermidis; experiment: Antibacterial activity against methicillin-resistant Staphylococcus epidermidis 10-2 after 18 hrs by two fold serial dilution method; conditions: 10-2, 18 h; in short: as §2
[24] = system: Staphylococcus epidermidis; experiment: Antibacterial activity against methicillin-sensitive Staphylococcus epidermidis 10-1 after 18 hrs by two fold serial dilution method; conditions: 10-1, 18 h; in short: as §1
[25] = system: Staphylococcus epidermidis; experiment: Antibacterial activity against methicillin-sensitive Staphylococcus epidermidis 10-2 after 18 hrs by two fold serial dilution method; conditions: 10-2, 18 h; in short: as §1
[26] = system: Streptococcus pneumoniae; experiment: Antibacterial activity against Streptococcus pneumoniae 10-1 after 18 hrs by two fold serial dilution method; conditions: 10-1, 18 h; in short: as §1
[27] = system: Enterococcus faecium; experiment: Antibacterial activity against Enterococcus faecium 09-2 after 18 hrs by two fold serial dilution method; conditions: 09-2, 18 h; in short: as §1
[28] = system: Enterococcus faecium; experiment: Antibacterial activity against Enterococcus faecium 09-3 after 18 hrs by two fold serial dilution method; conditions: 09-3, 18 h; in short: as §1
[29] = system: Enterococcus faecium; experiment: Antibacterial activity against Enterococcus faecium 09-4 after 18 hrs by two fold serial dilution method; conditions: 09-4, 18 h; in short: as §1
[30] = system: Enterococcus faecium; experiment: Antibacterial activity against Enterococcus faecium 09-5 after 18 hrs by two fold serial dilution method; conditions: 09-5, 18 h; in short: as §1
[31] = system: Enterococcus faecium; experiment: Antibacterial activity against Enterococcus faecium 09-6 after 18 hrs by two fold serial dilution method; conditions: 09-6, 18 h; in short: as §1
[32] = system: Enterococcus faecalis; experiment: Antibacterial activity against Enterococcus faecalis 09-1 after 18 hrs by two fold serial dilution method; conditions: 09-1, 18 h; in short: as §1
[33] = system: Enterococcus faecalis; experiment: Antibacterial activity against Enterococcus faecalis 09-2 after 18 hrs by two fold serial dilution method; conditions: 09-2, 18 h; in short: as §1
[34] = system: Escherichia coli; experiment: Antibacterial activity against Escherichia coli ATCC 25922 after 18 hrs by two fold serial dilution method; conditions: ATCC 25922, 18 h; in short: as §1
[35] = system: Escherichia coli; experiment: Antibacterial activity against Escherichia coli 09-2 after 18 hrs by two fold serial dilution method; conditions: 09-2, 18 h; in short: as §1
[36] = system: Escherichia coli; experiment: Antibacterial activity against Escherichia coli 10-1 after 18 hrs by two fold serial dilution method; conditions: 10-1, 18 h; in short: as §1
[37] = system: Escherichia coli; experiment: Antibacterial activity against Escherichia coli 09-1 after 18 hrs by two fold serial dilution method; conditions: 09-1, 18 h; in short: as §1
[38] = system: Escherichia coli; experiment: Antibacterial activity against Escherichia coli 09-3 after 18 hrs by two fold serial dilution method; conditions: 09-3, 18 h; in short: as §1

COc1c(N2C[C@@H]3CCCN[C@@H]3C2)c(F)cc2c(=O)c(C(=O)O)cn(C3CC3)c12 [MOXIFLOXACIN]
MIC [1]: 0.5 µg/mL (≈ 1.25 µM) | MIC [2]: 4 µg/mL (≈ 9.96 µM) | MIC [3]: 16 µg/mL (≈ 39.9 µM) | MIC [4]: 0.03 µg/mL (≈ 0.0747 µM) | MIC [5]: 0.5 µg/mL (≈ 1.25 µM) | MIC [6]: 1 µg/mL (≈ 2.49 µM) | MIC [7]: 0.5 µg/mL (≈ 1.25 µM) | MIC [8]: 16 µg/mL (≈ 39.9 µM) | MIC [9]: 4 µg/mL (≈ 9.96 µM) | MIC [10]: 16 µg/mL (≈ 39.9 µM) | MIC [11]: 0.008 µg/mL (≈ 0.0199 µM) | MIC [12]: 8 µg/mL (≈ 19.9 µM) | MIC [13]: 8 µg/mL (≈ 19.9 µM) | MIC [14]: 8 µg/mL (≈ 19.9 µM) | MIC [15]: 8 µg/mL (≈ 19.9 µM) | MIC [16]: 0.008 µg/mL (≈ 0.0199 µM) | MIC [17]: 4 µg/mL (≈ 9.96 µM) | MIC [18]: 0.008 µg/mL (≈ 0.0199 µM) | MIC [19]: 0.008 µg/mL (≈ 0.0199 µM) | MIC [20]: 0.03 µg/mL (≈ 0.0747 µM) | MIC [21]: 0.008 µg/mL (≈ 0.0199 µM) | MIC [22]: 0.5 µg/mL (≈ 1.25 µM) | MIC [23]: 1 µg/mL (≈ 2.49 µM) | MIC [24]: 2 µg/mL (≈ 4.98 µM) | MIC [25]: 16 µg/mL (≈ 39.9 µM) | MIC [26]: 0.008 µg/mL (≈ 0.0199 µM) | MIC [27]: 16 µg/mL (≈ 39.9 µM) | MIC [28]: 2 µg/mL (≈ 4.98 µM) | MIC [29]: 0.008 µg/mL (≈ 0.0199 µM) | MIC [30]: 16 µg/mL (≈ 39.9 µM) | MIC [31]: 0.125 µg/mL (≈ 0.311 µM) | MIC [32]: 8 µg/mL (≈ 19.9 µM) | MIC [33]: 16 µg/mL (≈ 39.9 µM) | MIC [34]: 0.008 µg/mL (≈ 0.0199 µM) | MIC [35]: 32 µg/mL (≈ 79.7 µM)

CC1(CN)CN(c2ccc3c(=O)c(C(=O)O)cn(C4CC4)c3n2)C/C1=N\OCF (racemic)
MIC [36]: > 128 µg/mL | MIC [1]: 1 µg/mL (≈ 2.48 µM) | MIC [2]: 128 µg/mL (≈ 317 µM) | MIC [3]: > 128 µg/mL | MIC [4]: 0.25 µg/mL (≈ 0.62 µM) | MIC [5]: 2 µg/mL (≈ 4.96 µM) | MIC [6]: 1 µg/mL (≈ 2.48 µM) | MIC [7]: 0.5 µg/mL (≈ 1.24 µM) | MIC [8]: 64 µg/mL (≈ 159 µM) | MIC [9]: 8 µg/mL (≈ 19.8 µM) | MIC [10]: 32 µg/mL (≈ 79.3 µM) | MIC [11]: 0.03 µg/mL (≈ 0.0744 µM) | MIC [12]: 128 µg/mL (≈ 317 µM) | MIC [13]: 8 µg/mL (≈ 19.8 µM) | MIC [14]: 128 µg/mL (≈ 317 µM) | MIC [15]: 128 µg/mL (≈ 317 µM) | MIC [16]: 0.5 µg/mL (≈ 1.24 µM) | MIC [17]: 32 µg/mL (≈ 79.3 µM) | MIC [18]: 0.015 µg/mL (≈ 0.0372 µM) | MIC [19]: 0.015 µg/mL (≈ 0.0372 µM) | MIC [20]: 0.03 µg/mL (≈ 0.0744 µM) | MIC [21]: 0.03 µg/mL (≈ 0.0744 µM) | MIC [22]: 4 µg/mL (≈ 9.92 µM) | MIC [23]: 8 µg/mL (≈ 19.8 µM) | MIC [24]: 4 µg/mL (≈ 9.92 µM) | MIC [25]: 64 µg/mL (≈ 159 µM) | MIC [26]: 0.015 µg/mL (≈ 0.0372 µM) | MIC [27]: 32 µg/mL (≈ 79.3 µM) | MIC [28]: 2 µg/mL (≈ 4.96 µM) | MIC [29]: 0.5 µg/mL (≈ 1.24 µM) | MIC [30]: 32 µg/mL (≈ 79.3 µM) | MIC [31]: 0.5 µg/mL (≈ 1.24 µM) | MIC [32]: 32 µg/mL (≈ 79.3 µM) | MIC [33]: 0.015 µg/mL (≈ 0.0372 µM) | MIC [34]: 0.015 µg/mL (≈ 0.0372 µM) | MIC [37]: > 128 µg/mL | MIC [35]: > 128 µg/mL | MIC [38]: > 128 µg/mL
